The species named for assay [1] is Rattus norvegicus. Briefly: Ability to block apomorphine-induced stereotypy in rats. In kind it is functional. The procedure, abridged:
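Male Wistar rats (150–250 g), 6–10 per dose group, given distilled water or test drug ip; apomorphine 1.5 mg/kg sc 50 min later. Rats were placed singly in cages and scored 10 min afterwards for continuous stereotyped licking or sniffing. Inhibition was the number of animals protected versus controls. ED50 was obtained by probit analysis.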

Assay [2] deals with Serotonin 2 (5-HT2) receptor (Rattus norvegicus, UniProt P30994+P08909+P14842). Description: Affinity for 5-hydroxytryptamine 2 receptor binding sites by its ability to displace [3H]spiperone from rat frontal cortex.
The species named for assay [3] is Mus musculus. Description: Ability to inhibit apomorphine-induced climbing behavior in mice. It is filed as functional. The essentials: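 Male CD-1 mice (18–30 g) were adapted for 1 h in wire-mesh cages, 8 per dose group. Distilled water or drug was given ip 30 or 60 min before apomorphine 1.5 mg/kg sc.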

Where only a bound is given, the exact number is not on record here.

For `CC(=O)c1ccc2c(c1)OCC(CCN1CCC(c3noc4cc(F)ccc34)CC1)O2` (stereo unspecified), the values for the ED50 in assay [1] and in assay [3] were above 80 mg/kg and 13.7 mg/kg, respectively. In assay [2], the IC50 (in general, the concentration needed to halve the response being measured) was determined as 91 nM.

In the case of `CC(=O)c1ccc(OCCCN2CCC(c3noc4cc(F)ccc34)CC2)c(N(C)C)c1`, the ED50 (usually the midpoint of the dose-response relation) in assay [1] is 4.3 mg/kg; in assay [3], 0.15 mg/kg. In addition, the IC50 in assay [2] is recorded as 16 nM.

With `CNc1ccccc1OCCCN1CCC(c2noc3cc(F)ccc23)CC1`, the results for the ED50 in assay [1] and in assay [3] were 22.3 mg/kg and 0.81 mg/kg, respectively. Besides, the half-inhibitory concentration (IC50) in assay [2] was 17 nM.

Consider `COc1cc2cc[nH]c2cc1OCCCN1CCC(c2noc3cc(F)ccc23)CC1`, for which the results for the 50% effective dose (ED50) in assay [1] and in assay [3] were 8.6 mg/kg and 2.7 mg/kg, respectively. In assay [2], this compound registered a half-inhibitory concentration (IC50) of 3.2 nM.

In the case of `CC(=O)c1cccc(OCCCN2CCC(c3noc4cc(F)ccc34)CC2)c1`, the ED50 in assay [1] worked out at 6.4 mg/kg; in assay [3] it was 0.39 mg/kg. Further, in assay [2], the IC50 is 63 nM.

For `CCC(=O)c1ccc(OCCCN2CCC(c3noc4cc(F)ccc34)CC2)c(OC)c1`, the median effective dose (ED50) was above 20 mg/kg in assay [1] and 0.77 mg/kg in assay [3]. In addition, the concentration for half-maximal inhibition (IC50) in assay [2] was found to be 11 nM.

`COc1cc(C(C)=O)ccc1OCCCCN1CCC(c2noc3cc(Cl)ccc23)CC1`: the median effective dose (ED50) in assay [1] is 9.7 mg/kg; in assay [3], 2.4 mg/kg. For the same compound, in assay [2], the IC50 is reported as 143 nM.

Consider `COc1cc(C(=O)c2ccccc2)ccc1OCCCN1CCC(c2noc3cc(F)ccc23)CC1`, for which the ED50 in assay [1] is above 80 mg/kg; in assay [3], 18.1 mg/kg. The 50% inhibitory concentration (IC50) in assay [2] turned out to be 241 nM.

As for `CC(O)c1ccc(OCCCN2CCC(c3noc4cc(F)ccc34)CC2)c(O)c1` (stereo unspecified), the ED50 in assay [1] worked out at 3.6 mg/kg; in assay [3] it was 0.058 mg/kg. In assay [2], this compound yielded an IC50 of 53 nM.

Turning to `COc1cc(Br)ccc1OCCCN1CCC(c2noc3cc(F)ccc23)CC1`, the ED50 in assay [1] was found to be 15.3 mg/kg; in assay [3] it was 1.6 mg/kg. For the same compound, the IC50 in assay [2] stood at 49 nM.

Take `CNc1cc(C(C)=O)ccc1OCCCN1CCC(c2noc3cc(F)ccc23)CC1`: the values for the median effective dose (ED50) in assay [1] and in assay [3] were 47.6 mg/kg and 0.15 mg/kg, respectively. The same compound showed an IC50 in assay [2] of 42 nM.

Consider `CC(=O)c1ccc(OCCCN2CCC(c3noc4cc(F)ccc34)CC2)cc1`, for which the results for the ED50 in assay [1] and in assay [3] were 5.7 mg/kg and 0.84 mg/kg, respectively. This compound also showed a concentration for half-maximal inhibition (IC50) in assay [2] of 5.5 nM.

Take `CCCCC(=O)c1ccc(OCCCN2CCC(c3noc4cc(F)ccc34)CC2)c(OC)c1`: the values for the 50% effective dose (ED50) in assay [1] and in assay [3] were 16.9 mg/kg and 0.78 mg/kg, respectively. For the same compound, in assay [2], the IC50 came to 89 nM.

In assay [2], `COc1cc(C(C)=O)ccc1OCCN1CCC(c2noc3cc(Cl)ccc23)CC1` showed a 50% inhibitory concentration (IC50) of 45 nM. In assay [3], this compound displayed a 50% effective dose (ED50) above 20 mg/kg.

Consider `COc1cc(OCCCN2CCC(c3noc4cc(F)ccc34)CC2)ccc1C(C)=O`, for which the ED50 in assay [1] is 8.2 mg/kg; in assay [3] it was 0.28 mg/kg. The IC50 in assay [2] amounted to 23 nM.

`CC(=O)c1ccc(OCCCN2CCC(c3noc4cc(F)ccc34)CC2)c(O)c1`: the median effective dose (ED50) in assay [1] turned out to be 0.7 mg/kg; in assay [3], 0.054 mg/kg. The same compound yielded an IC50 in assay [2] of 2.9 nM.

Turning to `COc1cc(C(=O)C(F)(F)F)ccc1OCCCN1CCC(c2noc3cc(F)ccc23)CC1`, the results for the median effective dose (ED50) in assay [1] and in assay [3] were above 20 mg/kg and 2.2 mg/kg, respectively. The same compound came in with an IC50 in assay [2] of 38 nM.

With `CC(=O)Nc1cc(C(C)=O)ccc1OCCCN1CCC(c2noc3cc(F)ccc23)CC1`, the results for the ED50 in assay [1] and in assay [3] were 21.1 mg/kg and 0.049 mg/kg, respectively. Also, the IC50 in assay [2] was determined as 20 nM.

For the compound `COc1cc(C(C)O)ccc1OCCCN1CCC(c2noc3cc(F)ccc23)CC1` (stereo unspecified), the ED50 in assay [1] amounted to 22.7 mg/kg; in assay [3], 0.12 mg/kg. For the same compound, the half-inhibitory concentration (IC50) in assay [2] is 22 nM.

As for `COc1cc(C(C)=O)cc(OC)c1OCCCN1CCC(c2noc3cc(F)ccc23)CC1`, the values for the ED50 in assay [1] and in assay [3] were 13.6 mg/kg and 0.72 mg/kg, respectively. The same compound came in with an IC50 in assay [2] below 10 nM.

As to `COc1cc(C(=O)N(C)C)ccc1OCCCN1CCC(c2noc3cc(F)ccc23)CC1`, the ED50 in assay [1] was 26.7 mg/kg; in assay [3], 0.72 mg/kg. This compound also gave a half-maximal inhibitory concentration (IC50) in assay [2] of 5.2 nM.

With `COc1ccc(NC(C)=O)cc1OCCCN1CCC(c2noc3cc(F)ccc23)CC1`, the ED50 in assay [1] was determined as 30.1 mg/kg; in assay [3] it was 0.6 mg/kg. In assay [2], this compound registered an IC50 of 3.8 nM.

Regarding `CC(=O)c1cc(C)ccc1OCCCN1CCC(c2noc3cc(F)ccc23)CC1`, the median effective dose (ED50) in assay [1] was 25.1 mg/kg; in assay [3] it was 5.6 mg/kg. This compound also registered an IC50 in assay [2] of 153 nM.

Turning to `COc1cc(C#N)ccc1OCCCN1CCC(c2noc3cc(F)ccc23)CC1`, the 50% effective dose (ED50) in assay [1] was found to be 15.7 mg/kg; in assay [3], 1 mg/kg. The IC50 in assay [2] was 45 nM.

`CCc1ccc(OCCCN2CCC(c3noc4cc(F)ccc34)CC2)c(OC)c1`: the ED50 in assay [1] came to 9.5 mg/kg; in assay [3], 0.18 mg/kg. This compound had an IC50 in assay [2] of 16 nM.

Regarding `COc1cc(C(C)=O)ccc1OCCCN1CCC(c2noc3ccc(F)cc23)CC1`, the ED50 was above 80 mg/kg in assay [1] and 5.2 mg/kg in assay [3]. Moreover, the IC50 in assay [2] amounted to 122 nM.

In the case of `Nc1ccccc1OCCCN1CCC(c2noc3cc(F)ccc23)CC1`, the ED50 in assay [1] worked out at 5.5 mg/kg; in assay [3], 0.42 mg/kg.

Regarding `COc1ccccc1OCCCN1CCC(c2noc3cc(F)ccc23)CC1`, the ED50 in assay [1] came to 9.7 mg/kg; in assay [3], 0.48 mg/kg. For the same compound, the half-inhibitory concentration (IC50) in assay [2] turned out to be 5.2 nM.

In the case of `CC(=O)c1ccc(OCCCN2CCC(c3noc4cc(F)ccc34)CC2)c(C)c1`, the 50% effective dose (ED50) in assay [1] turned out to be 31.4 mg/kg; in assay [3], 0.25 mg/kg.

With `COc1ccc(N)cc1OCCCN1CCC(c2noc3cc(F)ccc23)CC1`, the values for the median effective dose (ED50) in assay [1] and in assay [3] were 13 mg/kg and 0.16 mg/kg, respectively. The IC50 in assay [2] is 2 nM.

For the compound `C=C(C)c1ccc(OCCCN2CCC(c3noc4cc(F)ccc34)CC2)c(OC)c1`, the ED50 in assay [1] turned out to be 25 mg/kg; in assay [3], 0.55 mg/kg. The 50% inhibitory concentration (IC50) in assay [2] amounted to 20 nM.

For the compound `COc1cc(C(C)=O)ccc1NCCCN1CCC(c2noc3cc(F)ccc23)CC1`, the ED50 in assay [1] was found to be 9.3 mg/kg; in assay [3], 0.26 mg/kg. For the same compound, the half-inhibitory concentration (IC50) in assay [2] is 18 nM.

Consider `COc1cc(C(N)=O)ccc1OCCCN1CCC(c2noc3cc(F)ccc23)CC1`, for which the figures for the ED50 in assay [1] and in assay [3] were 22.7 mg/kg and 1.6 mg/kg, respectively. Further, the half-inhibitory concentration (IC50) in assay [2] was determined as 0.9 nM.

For `COc1cc(C(C)=O)ccc1SCCCN1CCC(c2noc3cc(F)ccc23)CC1`, the results for the 50% effective dose (ED50) in assay [1] and in assay [3] were 13.6 mg/kg and 2 mg/kg, respectively. This compound displayed a concentration for half-maximal inhibition (IC50) in assay [2] of 41 nM.

For `COc1cc(C(C)=O)ccc1OCCCN1CCC(c2noc3cc(Cl)ccc23)CC1`, the values for the median effective dose (ED50) in assay [1] and in assay [3] were above 80 mg/kg and 3.3 mg/kg, respectively. In assay [2], the 50% inhibitory concentration (IC50) is reported as 4.9 nM.

For `COc1cc(C(C)=O)ccc1OCCCCN1CCC(c2noc3cc(F)ccc23)CC1`, the ED50 in assay [1] is 7.5 mg/kg; in assay [3], 0.68 mg/kg. Moreover, the IC50 in assay [2] is 8.5 nM.

Consider `COc1cc(C(C)=O)ccc1OCCCCN1CCC(c2noc3ccccc23)CC1`, for which the figures for the 50% effective dose (ED50) in assay [1] and in assay [3] were 17 mg/kg and 1.6 mg/kg, respectively. The same compound displayed an IC50 in assay [2] of 34 nM.

In assay [2], `COc1cc(C(C)=O)ccc1OCCN1CCC(c2noc3ccccc23)CC1` displayed an IC50 of 26 nM. The ED50 in assay [3] is 7.4 mg/kg.

Turning to `COc1cc(/C(C)=N\N)ccc1OCCCN1CCC(c2noc3cc(F)ccc23)CC1`, the 50% effective dose (ED50) in assay [1] was 17.4 mg/kg; in assay [3] it was 0.64 mg/kg. This compound also came in with an IC50 in assay [2] of 20 nM.

With `CSc1cc(C(C)=O)ccc1OCCCN1CCC(c2noc3cc(F)ccc23)CC1`, in assay [2], the half-inhibitory concentration (IC50) is recorded as 170 nM. Besides, the ED50 in assay [3] stood at 20 mg/kg.

With `COc1cc(C(C)=O)ccc1OCCN1CCC(c2noc3cc(F)ccc23)CC1`, the ED50 in assay [1] is above 80 mg/kg; in assay [3] it was 5.3 mg/kg. This compound also had a half-maximal inhibitory concentration (IC50) in assay [2] of 67 nM.

Turning to `COc1cc(/C(C)=N\O)ccc1OCCCN1CCC(c2noc3cc(F)ccc23)CC1`, the figures for the 50% effective dose (ED50) in assay [1] and in assay [3] were above 80 mg/kg and 1.1 mg/kg, respectively. In addition, in assay [2], the IC50 turned out to be 0.7 nM.

`COc1cc(C(C)=O)ccc1OCCCN1CCC(c2noc3ccccc23)CC1`: the figures for the ED50 in assay [1] and in assay [3] were 20.8 mg/kg and 0.67 mg/kg, respectively. In assay [2], this compound had an IC50 of 3.5 nM.

`CC(=O)c1ccc(OCCCN2CCC(c3noc4cc(F)ccc34)CC2)cc1C`: the values for the 50% effective dose (ED50) in assay [1] and in assay [3] were 52.3 mg/kg and 1.2 mg/kg, respectively. Further, the IC50 in assay [2] stood at 36 nM.

Regarding `Fc1ccc2c(C3CCN(CCCOc4ccccc4)CC3)noc2c1`, the 50% effective dose (ED50) in assay [1] was 7.1 mg/kg; in assay [3], 0.62 mg/kg. This compound also displayed an IC50 in assay [2] of 33 nM.

For `CCOc1cc(C(C)=O)ccc1OCCCN1CCC(c2noc3cc(F)ccc23)CC1`, the ED50 in assay [1] was 14.5 mg/kg; in assay [3], 0.56 mg/kg. In assay [2], this compound had a half-inhibitory concentration (IC50) of 3.8 nM.

For the compound `COc1cc2c(cc1OCCCN1CCC(c3noc4cc(F)ccc34)CC1)CCCC2=O`, the 50% effective dose (ED50) in assay [1] came out at 25 mg/kg; in assay [3], 2.3 mg/kg. Moreover, in assay [2], the half-maximal inhibitory concentration (IC50) was below 10 nM.

Values taken from ChEMBL document CHEMBL1128281 (J Med Chem, 1995).
